Assay results: ChEMBL document CHEMBL1143797, “Synthesis, characterization and in vitro biological studies of novel cyano derivatives of N-alkyl and N-aryl piperazine” (2007)
Converted amounts (≈) assume the structure as drawn. The source made the active and inactive calls. No cut-off for these calls is given here.

What was measured:
[1] = test system: Staphylococcus aureus; assay: Antibacterial activity against Staphylococcus aureus MTCCB 737 at 30 ug/disc after 48 hrs by disc diffusion method; format: functional; conditions: for zone of inhibition at 30 µg/disc: read-out: IZ
In short: (§1)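 Compound-impregnated discs were placed on agar plates pre-inoculated with the bacterial strain and incubated at 37 °C. Zones of inhibition around the discs were read at 48 h. Gentamicin served as the standard control, alongside a solvent-only (DMSO) disc.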

[2] = test system: Staphylococcus epidermidis; assay: Antibacterial activity against Staphylococcus epidermidis MTCCB 1824 at 30 ug/disc after 48 hrs by disc diffusion method; format: functional; conditions: for zone of inhibition at 30 µg/disc: read-out: IZ; in short: as §1
[3] = test system: Pseudomonas aeruginosa; assay: Antibacterial activity against Pseudomonas aeruginosa MTCCB 741 at 30 ug/disc after 48 hrs by disc diffusion method; format: functional; conditions: for zone of inhibition at 30 µg/disc: read-out: IZ; in short: as §1
[4] = test system: Escherichia coli; assay: Antibacterial activity against Escherichia coli MTCCB 1652 at 30 ug/disc after 48 hrs by disc diffusion method; format: functional; conditions: for zone of inhibition at 30 µg/disc: read-out: IZ; in short: as §1
[5] = test system: Staphylococcus aureus; assay: Antibacterial activity against Staphylococcus aureus MTCCB 737 after 18-20 hrs by broth dilution method; format: functional
In short: (§2)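 MIC was found by microbroth dilution in Mueller-Hinton broth with serial two-fold compound dilutions. The inoculum came from a 4–6 h broth culture adjusted to 0.5 McFarland, then diluted in broth to a final 3 × 10⁶ cfu/ml.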

[6] = test system: Staphylococcus epidermidis; assay: Antibacterial activity against Staphylococcus epidermidis MTCCB 1824 after 18-20 hrs by broth dilution method; format: functional; in short: as §2
[7] = test system: Pseudomonas aeruginosa; assay: Antibacterial activity against Pseudomonas aeruginosa MTCCB 741 after 18-20 hrs by broth dilution method; format: functional; in short: as §2
[8] = test system: Escherichia coli; assay: Antibacterial activity against Escherichia coli MTCCB 1652 after 18-20 hrs by broth dilution method; format: functional; in short: as §2
[9] = test system: Aspergillus flavus; assay: Antifungal activity against Aspergillus flavus ITCC 5192 by disc diffusion method; format: functional
In short: (§3)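 Agar plates inoculated with Aspergillus spores; sterile 5.0 mm filter-paper discs loaded with test compound over a range of 750–1.46 (unit as printed unclear) and placed on the surface. Incubated at 37 °C; zones read at 24, 48 and 96 h. MIC was taken as the lowest concentration giving an inhibition zone of at least 6.0 mm diameter.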

[10] = test system: Aspergillus niger; assay: Antifungal activity against Aspergillus niger ITCC 5405 by disc diffusion method; format: functional; in short: as §3
[11] = test system: Aspergillus fumigatus; assay: Antifungal activity against Aspergillus fumigatus ITCC 4517 by disc diffusion method; format: functional; in short: as §3
[12] = test system: Aspergillus flavus; assay: Antifungal activity against Aspergillus flavus ITCC 5192 by micro-broth dilution method; format: functional
[13] = test system: Aspergillus niger; assay: Antifungal activity against Aspergillus niger ITCC 5405 by micro-broth dilution method; format: functional
[14] = test system: Aspergillus fumigatus; assay: Antifungal activity against Aspergillus fumigatus ITCC 4517 by micro-broth dilution method; format: functional
[15] = test system: Aspergillus flavus; assay: Antifungal activity against Aspergillus flavus ITCC 5192 by percentage spore germination inhibition method; format: functional
In short: (§4)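 Compound serially double-diluted in culture medium in 96-well plates, triplicate wells per concentration. Each well inoculated with spore suspension of about 100 ± 5 spores and incubated at 37 °C for 16 h. Germinated and non-germinated spores counted by inverted microscope. MIC90 is the lowest concentration giving >90% inhibition of spore germination.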

[16] = test system: Aspergillus niger; assay: Antifungal activity against Aspergillus niger ITCC 5405 by percentage spore germination inhibition method; format: functional; in short: as §4
[17] = test system: Aspergillus fumigatus; assay: Antifungal activity against Aspergillus fumigatus ITCC 4517 by percentage spore germination inhibition method; format: functional; in short: as §4
[18] = test system: HeLa; assay: Cytotoxicity against Hela cells at 30 ug after 48 hrs by MTT assay relative to gentamicin; format: functional, Homo sapiens
In short: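 HeLa cells were grown in DMEM with 10% heat-inactivated FBS and penicillin-streptomycin at 37 °C, 5% CO₂, seeded at 8 × 10³ cells/well and allowed 16 h to adhere. They were exposed to compound in serum-free DMEM for 4 h, then kept 48 h in growth medium. MTT was added for 2 h, formazan was dissolved in isopropanol/0.06 M HCl/0.5% SDS, and A540 was read. Viability is % of untreated cells, with gentamicin as comparator.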

Molecule	zone of inhibition at 30 µg/disc [1]	zone of inhibition at 30 µg/disc [2]	zone of inhibition at 30 µg/disc [3]	zone of inhibition at 30 µg/disc [4]	MIC [5]	MIC [6]	MIC [7]	MIC [8]	Activity [10]	Activity [13]	Activity [16]	MIC [12]	MIC [14]	MIC [15]	MIC [17]	further results
N#CCCN1CCN(CCO)CC1	18 mm	11 mm	15 mm	15 mm	19.5 µg/mL (≈ 106 µM)	310 µg/mL (≈ 1690 µM)	39.1 µg/mL (≈ 213 µM)	39.1 µg/mL (≈ 213 µM)	inactive	inactive	inactive	–	–	–	–	Activity [9]: inactive; Activity [11]: inactive; Activity [12]: inactive; Activity [14]: inactive; Activity [15]: inactive; Activity [17]: inactive; Activity [18]: 60%
GENTAMICIN	–	–	–	–	9.8 µg/mL	19.5 µg/mL	19.5 µg/mL	19.5 µg/mL	–	–	–	–	–	–	–	inhibition zone (IZ) [1]: 20 mm; inhibition zone (IZ) [2]: 18 mm; inhibition zone (IZ) [3]: 19 mm; inhibition zone (IZ) [4]: 18 mm
COc1ccccc1N1CCN(CC#N)CC1	9 mm	8 mm	8 mm	10 mm	625 µg/mL (≈ 2700 µM)	625 µg/mL (≈ 2700 µM)	625 µg/mL (≈ 2700 µM)	310 µg/mL (≈ 1340 µM)	–	–	–	–	–	–	–	–
N#CCN1CCN(c2ccccc2)CC1	10 mm	12 mm	13 mm	9 mm	310 µg/mL (≈ 1540 µM)	156 µg/mL (≈ 777 µM)	156 µg/mL (≈ 777 µM)	310 µg/mL (≈ 1540 µM)	–	–	–	500 µg/mL (≈ 2480 µM)	500 µg/mL (≈ 2480 µM)	500 µg/mL (≈ 2480 µM)	250 µg/mL (≈ 1240 µM)	MIC [13]: 500 µg/mL (≈ 2480 µM); MIC [16]: 250 µg/mL (≈ 1240 µM); Activity [18]: >95%
CN1CCN(CC#N)CC1	12 mm	8 mm	9 mm	12 mm	310 µg/mL (≈ 2230 µM)	625 µg/mL (≈ 4490 µM)	625 µg/mL (≈ 4490 µM)	310 µg/mL (≈ 2230 µM)	–	–	–	500 µg/mL (≈ 3590 µM)	500 µg/mL (≈ 3590 µM)	250 µg/mL (≈ 1800 µM)	500 µg/mL (≈ 3590 µM)	MIC [9]: 93.8 µg/disc; MIC [10]: 93.7 µg/disc; MIC [13]: 500 µg/mL (≈ 3590 µM); MIC [16]: 250 µg/mL (≈ 1800 µM)
C[C@@H]1[C@H](O)[C@@H](C)/C=C/C=C/C=C/C=C/C=C/C=C/C=C/[C@H](O[C@@H]2O[C@H](C)[C@@H](O)[C@H](N)[C@@H]2O)C[C@@H]2O[C@](O)(C[C@@H](O)C[C@@H](O)[C@H](O)CC[C@@H](O)C[C@@H](O)CC(=O)O[C@H]1C)C[C@H](O)[C@H]2C(=O)O [AMPHOTERICIN B]	–	–	–	–	–	–	–	–	–	–	–	5 µg/mL (≈ 5.41 µM)	5 µg/mL (≈ 5.41 µM)	5 µg/mL (≈ 5.41 µM)	5 µg/mL (≈ 5.41 µM)	MIC [9]: 2.5 µg/disc; MIC [10]: 2.5 µg/disc; MIC [11]: 2.5 µg/disc; MIC [13]: 5 µg/mL (≈ 5.41 µM); MIC [16]: 5 µg/mL (≈ 5.41 µM)
N#CCCN1CCN(CCC#N)CC1	11 mm	9 mm	11 mm	10 mm	310 µg/mL (≈ 1610 µM)	625 µg/mL (≈ 3250 µM)	156 µg/mL (≈ 813 µM)	625 µg/mL (≈ 3250 µM)	inactive	inactive	inactive	–	–	–	–	Activity [9]: inactive; Activity [11]: inactive; Activity [12]: inactive; Activity [14]: inactive; Activity [15]: inactive
N#CCN1CCN(Cc2ccccc2)CC1	18 mm	10 mm	13 mm	9 mm	19.5 µg/mL (≈ 90.6 µM)	310 µg/mL (≈ 1440 µM)	156 µg/mL (≈ 726 µM)	625 µg/mL (≈ 2900 µM)	inactive	inactive	inactive	–	–	–	–	Activity [9]: inactive; Activity [12]: inactive; Activity [14]: inactive; Activity [15]: inactive
CN1CCN(CCC#N)CC1	10 mm	11 mm	19 mm	18 mm	310 µg/mL (≈ 2030 µM)	156 µg/mL (≈ 1020 µM)	19.5 µg/mL (≈ 127 µM)	39.1 µg/mL (≈ 255 µM)	inactive	inactive	inactive	–	–	–	–	Activity [9]: inactive; Activity [11]: inactive; Activity [12]: inactive; Activity [14]: inactive; Activity [15]: inactive; Activity [17]: inactive
N#CCCN1CCN(Cc2ccccc2)CC1	–	–	–	–	–	–	–	–	–	–	–	–	–	–	–	Activity [1]: inactive; Activity [2]: inactive; Activity [3]: inactive; Activity [5]: inactive; Activity [6]: inactive; Activity [7]: inactive
N#CCN1CCN(c2ccccc2[N+](=O)[O-])CC1	–	–	–	–	–	–	–	–	–	–	–	–	–	–	–	Activity [1]: inactive; Activity [2]: inactive; Activity [3]: inactive; Activity [5]: inactive; Activity [6]: inactive; Activity [7]: inactive; Activity [18]: 60%
N#CCCN1CCN(c2ccccc2)CC1	13 mm	12 mm	9 mm	12 mm	156 µg/mL (≈ 726 µM)	156 µg/mL (≈ 726 µM)	625 µg/mL (≈ 2900 µM)	156 µg/mL (≈ 726 µM)	–	–	–	500 µg/mL (≈ 2320 µM)	250 µg/mL (≈ 1160 µM)	250 µg/mL (≈ 1160 µM)	250 µg/mL (≈ 1160 µM)	MIC [13]: 500 µg/mL (≈ 2320 µM); MIC [16]: 250 µg/mL (≈ 1160 µM); Activity [18]: 60%
N#CCCN1CCNCC1	–	–	–	–	–	–	–	–	–	–	–	–	–	–	–	Activity [1]: inactive; Activity [2]: inactive; Activity [3]: inactive; Activity [5]: inactive; Activity [6]: inactive; Activity [7]: inactive
COc1ccccc1N1CCN(CCC#N)CC1	12 mm	9 mm	9 mm	11 mm	156 µg/mL (≈ 637 µM)	625 µg/mL (≈ 2550 µM)	625 µg/mL (≈ 2550 µM)	156 µg/mL (≈ 637 µM)	inactive	inactive	inactive	1000 µg/mL (≈ 4080 µM)	500 µg/mL (≈ 2040 µM)	500 µg/mL (≈ 2040 µM)	500 µg/mL (≈ 2040 µM)	–
